In ChEMBL document CHEMBL4732114, “Design and structural optimization of novel 2H-benzo[h]chromene derivatives that target AcrB and reverse bacterial multidrug resistance” (Eur J Med Chem, 2021):
Converted amounts (≈) assume the structure as drawn. The source made the active and inactive calls. No cut-off for these calls is given here.

Tests used:
[1] = target: T1, Multidrug efflux pump subunit AcrB (Escherichia coli (strain K12)) (UniProt P31224); assay: Inhibition of AcrB in multidrug-resistant Escherichia coli BW25113 assessed as potentiation of levofloxacin-induced antibacterial activity by measuring levofloxacin MIC at 16 ug/ml by checkerboard titration method (reference value: 0.06 ug/ml); settings: dose 16.0 µg/ml
T1 sequence (whole entry): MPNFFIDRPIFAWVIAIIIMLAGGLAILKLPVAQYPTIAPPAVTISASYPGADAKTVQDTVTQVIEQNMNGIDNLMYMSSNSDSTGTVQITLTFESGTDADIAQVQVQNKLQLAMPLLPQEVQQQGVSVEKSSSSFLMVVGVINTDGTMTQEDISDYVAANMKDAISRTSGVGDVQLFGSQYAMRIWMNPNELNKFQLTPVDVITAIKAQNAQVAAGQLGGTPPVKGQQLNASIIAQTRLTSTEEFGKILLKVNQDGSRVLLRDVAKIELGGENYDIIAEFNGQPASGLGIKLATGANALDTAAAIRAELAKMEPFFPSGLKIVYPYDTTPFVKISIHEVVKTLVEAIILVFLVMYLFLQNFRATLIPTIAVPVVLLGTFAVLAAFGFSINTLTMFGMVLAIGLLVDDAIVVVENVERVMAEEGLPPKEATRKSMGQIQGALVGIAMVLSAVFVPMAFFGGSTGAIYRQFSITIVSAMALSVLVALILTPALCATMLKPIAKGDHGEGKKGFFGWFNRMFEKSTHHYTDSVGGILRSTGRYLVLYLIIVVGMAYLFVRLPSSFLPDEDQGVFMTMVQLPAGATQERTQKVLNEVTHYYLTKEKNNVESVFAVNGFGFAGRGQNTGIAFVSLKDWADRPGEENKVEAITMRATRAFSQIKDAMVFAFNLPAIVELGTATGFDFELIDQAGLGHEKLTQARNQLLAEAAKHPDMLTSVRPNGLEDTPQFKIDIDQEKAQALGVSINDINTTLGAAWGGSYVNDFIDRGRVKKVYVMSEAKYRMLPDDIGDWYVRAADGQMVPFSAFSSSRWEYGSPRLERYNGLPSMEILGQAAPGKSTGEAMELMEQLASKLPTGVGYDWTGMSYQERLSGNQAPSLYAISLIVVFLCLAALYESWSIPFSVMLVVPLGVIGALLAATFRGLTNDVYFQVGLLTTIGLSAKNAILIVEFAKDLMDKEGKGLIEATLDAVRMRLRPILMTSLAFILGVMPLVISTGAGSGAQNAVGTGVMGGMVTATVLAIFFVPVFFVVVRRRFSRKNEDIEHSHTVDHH

[2] = target: T1, Multidrug efflux pump subunit AcrB (Escherichia coli (strain K12)); assay: Inhibition of AcrB in multidrug-resistant Escherichia coli BW25113 assessed as potentiation of tetraphenylphosphonium-induced antibacterial activity by measuring tetraphenylphosphonium MIC at 32 ug/ml by checkerboard titration method (reference value: 1024 ug/ml); settings: dose 32.0 µg/ml
[3] = target: T1, Multidrug efflux pump subunit AcrB (Escherichia coli (strain K12)); assay: Inhibition of AcrB in multidrug-resistant Escherichia coli BW25113 assessed as potentiation of tetraphenylphosphonium-induced antibacterial activity by measuring tetraphenylphosphonium MIC at 16 ug/ml by checkerboard titration method (reference value: 1024 ug/ml); settings: dose 16.0 µg/ml
[4] = target: T1, Multidrug efflux pump subunit AcrB (Escherichia coli (strain K12)); assay: Inhibition of AcrB in multidrug-resistant Escherichia coli BW25113 assessed as potentiation of levofloxacin-induced antibacterial activity by measuring levofloxacin MIC at 32 ug/ml by checkerboard titration method (reference value: 0.06 ug/ml); settings: dose 32.0 µg/ml
[5] = target: T1, Multidrug efflux pump subunit AcrB (Escherichia coli (strain K12)); assay: Inhibition of AcrB in multidrug-resistant Escherichia coli BW25113 assessed as potentiation of erythromycin-induced antibacterial activity by measuring erythromycin MIC at 8 ug/ml by checkerboard titration method (reference value: 64 ug/ml); settings: dose 8.0 µg/ml
[6] = target: T1, Multidrug efflux pump subunit AcrB (Escherichia coli (strain K12)); assay: Inhibition of AcrB in multidrug-resistant Escherichia coli BW25113 assessed as potentiation of erythromycin-induced antibacterial activity by measuring erythromycin MIC at 32 ug/ml by checkerboard titration method (reference value: 64 ug/ml); settings: dose 32.0 µg/ml
[7] = target: T1, Multidrug efflux pump subunit AcrB (Escherichia coli (strain K12)); settings: Escherichia coli BW25113; dose 32.0 µg/ml
[8] = target: T1, Multidrug efflux pump subunit AcrB (Escherichia coli (strain K12)); assay: Inhibition of AcrB in Escherichia coli BW25113 assessed as reduction in glucose-induced nile red efflux at 50 uM preincubated for 15 mins followed by nile red addition and incubated for 3 hrs in shaker in presence of CCCP by fluorimetric analysis; settings: time 3.25 hrs
Method in brief: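 Wild-type and AcrB-deleted cells were preloaded with Nile Red, with or without compound. Fluorescence was recorded, and efflux was triggered at 100 s with 0.2% glucose. Traces were compared with the deletion-strain level. Triplicate experiments used different cell batches.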

[9] = target: T1, Multidrug efflux pump subunit AcrB (Escherichia coli (strain K12)); assay: Inhibition of AcrB in multidrug-resistant Escherichia coli BW25113 assessed as potentiation of chloramphenicol-induced antibacterial activity by measuring chloramphenicol MIC at 16 ug/ml by checkerboard titration method (reference value: 8 ug/ml); settings: dose 16.0 µg/ml
[10] = target: T1, Multidrug efflux pump subunit AcrB (Escherichia coli (strain K12)); settings: Escherichia coli BW25113; dose 16.0 µg/ml
[11] = target: T1, Multidrug efflux pump subunit AcrB (Escherichia coli (strain K12)); assay: Inhibition of AcrB in multidrug-resistant Escherichia coli BW25113 assessed as potentiation of levofloxacin-induced antibacterial activity by measuring levofloxacin MIC at 8 ug/ml by checkerboard titration method (reference value: 0.06 ug/ml); settings: dose 8.0 µg/ml
[12] = target: T1, Multidrug efflux pump subunit AcrB (Escherichia coli (strain K12)); assay: Inhibition of AcrB in multidrug-resistant Escherichia coli BW25113 assessed as potentiation of erythromycin-induced antibacterial activity by measuring erythromycin MIC at 16 ug/ml by checkerboard titration method (reference value: 64 ug/ml); settings: dose 16.0 µg/ml
[13] = target: T1, Multidrug efflux pump subunit AcrB (Escherichia coli (strain K12)); settings: Escherichia coli BW25113; dose 8.0 µg/ml
[14] = Toxicity in multidrug-resistant Escherichia coli BW25113 assessed as growth inhibition by two-fold broth dilution method
[15] = target: T1, Multidrug efflux pump subunit AcrB (Escherichia coli (strain K12)); assay: Inhibition of AcrB in multidrug-resistant Escherichia coli BW25113 assessed as potentiation of chloramphenicol-induced antibacterial activity by measuring chloramphenicol MIC at 8 ug/ml by checkerboard titration method (reference value: 8 ug/ml); settings: dose 8.0 µg/ml
Cell membrane [16] = assay: Induction of inner membrane permeabilization in wild type Escherichia coli BW25113 assessed as perturbation of proton motive force at 32 ug/ml measured after 10 mins in presence of CCCP and glucose by Di0C2(3) probe based fluorescence assay; settings: escherichia coli bw25113, 10 min, dose 32 µg/ml
Method in brief: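 Cell suspensions were left untreated or exposed to 8-128 µg/mL compound for 10 min. DiOC₂(3) was then added and fluorescence followed to a plateau. Cells were re-energized with 0.5% glucose, and the rise in fluorescence was read as membrane-potential build-up. CCCP was added last to dissipate the potential.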

[17] = target: T1, Multidrug efflux pump subunit AcrB (Escherichia coli (strain K12)); assay: Inhibition of AcrB in multidrug-resistant Escherichia coli BW25113 assessed as potentiation of chloramphenicol-induced antibacterial activity by measuring chloramphenicol MIC at 32 ug/ml by checkerboard titration method (reference value: 8 ug/ml); settings: dose 32.0 µg/ml
[18] = Toxicity in multidrug-resistant Escherichia coli BW25113 harboring AcrB deletion mutant assessed as growth inhibition by two-fold broth dilution method
[19] = target: T1, Multidrug efflux pump subunit AcrB (Escherichia coli (strain K12)); settings: Escherichia coli BW25113; dose 128.0 µg/ml
[20] = target: T1, Multidrug efflux pump subunit AcrB (Escherichia coli (strain K12)); assay: Inhibition of AcrB in multidrug-resistant Escherichia coli BW25113 assessed as potentiation of tetraphenylphosphonium-induced antibacterial activity by measuring tetraphenylphosphonium MIC at 8 ug/ml by checkerboard titration method (reference value: 1024 ug/ml); settings: dose 8.0 µg/ml
Cell membrane [21] = assay: Induction of outer membrane permeabilization in wild type Escherichia coli BW25113 assessed as increase in nitrocefin hydrolysis at 128 ug/ml in presence of CCCP by spectroscopic analysis; settings: dose 128 µg/ml
Method in brief: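 Intact E. coli were treated with 10 μM CCCP to block nitrocefin efflux, then given compound, nothing, or polymyxin B as permeabilizer control. Nitrocefin was added, and hydrolysis by periplasmic β-lactamase was followed as the rise in absorbance at 490 nm. Duplicate experiments were run on different days.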

[22] = target: T1, Multidrug efflux pump subunit AcrB (Escherichia coli (strain K12)); settings: Escherichia coli BW25113; dose 64.0 µg/ml
Escherichia coli = assay: Antibacterial activity against multidrug-resistant Escherichia coli BW25113 harboring AcrB deletion mutant by two-fold broth dilution method; type: functional
Method in brief: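 Two-fold broth dilution MIC against an isogenic BW25113 strain with AcrB deleted, run alongside the AcrB-expressing parent. The test was done to define sub-inhibitory levels for later checkerboard work.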

SMILES: CC1(C)CCc2c(-c3nnco3)cc3c(OCc4ccc(F)cc4)cccc3c2O1
- MIC [1]: 0.06 µg/mL
- MIC [2]: 512 µg/mL
- MIC [3]: 512 µg/mL
- MIC [4]: 0.06 µg/mL
- MIC [5]: 64 µg/mL
- MIC [6]: 32 µg/mL
- MIC [7]: 16 µg/mL (≈ 39.6 µM)
- inhibition [8]: Active
- MIC [9]: 8 µg/mL
- MIC [10]: 16 µg/mL (≈ 39.6 µM)
- MIC [11]: 0.06 µg/mL
- MIC [12]: 64 µg/mL
- MIC [13]: 16 µg/mL (≈ 39.6 µM)
- MIC [14]: 64 µg/mL (≈ 158 µM)
- MIC [15]: 8 µg/mL
- Activity (Cell membrane [16]): Not Active
- MIC [17]: 8 µg/mL
- MIC [18]: 64 µg/mL (≈ 158 µM)
- MIC [19]: 16 µg/mL (≈ 39.6 µM)
- MIC [20]: 1020 µg/mL
- Activity (Cell membrane [21]): Not Active
- MIC [22]: 16 µg/mL (≈ 39.6 µM)

SMILES: C[C@H]1COc2c(N3CCN(C)CC3)c(F)cc3c(=O)c(C(=O)O)cn1c23.C[C@H]1COc2c(N3CCN(C)CC3)c(F)cc3c(=O)c(C(=O)O)cn1c23.O [LEVOFLOXACIN]
- MIC (Escherichia coli): 0.04 µg/mL

SMILES: O=C(N[C@H](CO)[C@H](O)c1ccc([N+](=O)[O-])cc1)C(Cl)Cl [CHLORAMPHENICOL]
- MIC (Escherichia coli): 2 µg/mL (≈ 6.19 µM)

SMILES: c1ccc([P+](c2ccccc2)(c2ccccc2)c2ccccc2)cc1 [TETRAPHENYLPHOSPHONIUM]
- MIC (Escherichia coli): 32 µg/mL
